Shown are actives, neighbours in structure and some others; about 5.8% of the full set was active somewhere.
Cl transport mod = KCC2 (human) Cl- transport modulation | B-score of Tl+ flux slope (higher = more flux/activation; lower = inhibition) at 10 µM | Q9H2X9 | hit rate 2.2% among 190,000 | KCC2 cells, thallium flux FluoZin-2 fluorescence;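 active = thallium flux slope and its plate-corrected score both differing from the plate sample mean at a set confidence after two filtering rounds, in either direction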;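 note: slope of fluorescence scaled to starting intensity during 10 to 20 s after thallium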
Target sequence (Q9H2X9 whole entry, looked up): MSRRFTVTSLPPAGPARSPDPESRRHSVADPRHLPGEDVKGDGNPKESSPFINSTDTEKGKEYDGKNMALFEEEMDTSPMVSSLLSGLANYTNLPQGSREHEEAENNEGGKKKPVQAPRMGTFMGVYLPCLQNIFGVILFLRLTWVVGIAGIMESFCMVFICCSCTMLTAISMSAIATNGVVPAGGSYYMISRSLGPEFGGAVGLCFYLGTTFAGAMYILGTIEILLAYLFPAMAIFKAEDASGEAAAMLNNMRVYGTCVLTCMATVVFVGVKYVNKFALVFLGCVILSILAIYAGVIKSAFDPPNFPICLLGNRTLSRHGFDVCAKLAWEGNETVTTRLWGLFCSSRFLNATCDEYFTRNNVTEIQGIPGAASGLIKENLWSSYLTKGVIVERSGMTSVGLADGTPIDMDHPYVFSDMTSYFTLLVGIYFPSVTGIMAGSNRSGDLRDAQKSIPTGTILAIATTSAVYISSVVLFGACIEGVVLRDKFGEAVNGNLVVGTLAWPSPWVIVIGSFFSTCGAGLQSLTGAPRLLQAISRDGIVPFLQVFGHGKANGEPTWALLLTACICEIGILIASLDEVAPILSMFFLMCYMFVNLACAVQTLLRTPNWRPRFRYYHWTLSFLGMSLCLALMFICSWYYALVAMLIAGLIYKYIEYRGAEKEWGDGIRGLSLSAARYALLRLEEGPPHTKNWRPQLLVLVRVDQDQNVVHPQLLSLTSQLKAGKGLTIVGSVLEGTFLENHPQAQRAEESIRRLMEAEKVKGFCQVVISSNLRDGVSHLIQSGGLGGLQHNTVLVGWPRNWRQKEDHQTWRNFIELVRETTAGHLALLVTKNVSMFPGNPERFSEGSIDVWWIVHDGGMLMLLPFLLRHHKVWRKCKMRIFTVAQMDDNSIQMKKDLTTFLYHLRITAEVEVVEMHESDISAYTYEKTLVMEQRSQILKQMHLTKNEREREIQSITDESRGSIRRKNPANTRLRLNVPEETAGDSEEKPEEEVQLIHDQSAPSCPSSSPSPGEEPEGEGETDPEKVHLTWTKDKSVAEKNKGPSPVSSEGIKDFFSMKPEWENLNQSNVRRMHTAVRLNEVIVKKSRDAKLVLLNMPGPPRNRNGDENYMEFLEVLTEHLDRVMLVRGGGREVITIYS
ROMK mod = human ROMK K+ channel modulation, primary screen; P48048; Tet-inducible ROMK, thallium flux fluorescence; actives lie on both sides; B-score at 10 µM; hit rate 2% among 130,000; AID 1918;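 active = signal ratio slope over the read window, or its plate-corrected B-score, at least 3 SD from the plate mean, either direction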;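 note: B-score of the F/F0 ratio slope over 7 to 12 s after thallium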
WT yeast gro inh = growth inhibition of WT yeast, mitochondrial fusion screen. hit rate 2.1% among 190,000. mitochondrial fusion phenotypic screen, WT strain. inhibition, % at 10 µM; in the data active = inhibition above about 58%; tested in S. cerevisiae
p47phox inh = inhibitors of human p47phox binding; p47phox/p22phox peptide binding, fluorescence polarization, 2 h; AID 1274; P14598; hit rate 0.53% among 220,000; inhibition, % at 24.7 µM;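 active = inhibition above about 30%, limit read from the data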
RBBP9 inhibitor = blocks human serine hydrolase RBBP9; inhibition, % at 7.94 µM; hit rate 0.2% among 220,000; recombinant RBBP9, FP-Rh probe fluorescence polarization;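 active = inhibition above the campaign mean of all tested compounds plus 3 SD, cut at about 14% in these data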
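Test system: recombinant human RBBP9. Quantity: 2.5 µM RBBP9 dispensing solution, before mixing. Detection: FP readout at 525/598 nm. Reagent: Serine-hydrolase probe FP-Rh, 375 nM pre-mixing. Measure: % inhibition. Control set: DMSO-treated enzyme wells and wells lacking RBBP9. Buffer or medium: Tris-NaCl-Pluronic buffer, pH 8.0. Times: preincubation 30 min plus labeling 45 min at 25 °C.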
14-3-3 Bad PPI = disrupts binding of bovine 14-3-3 zeta to phospho-Bad peptide | P63103 | TR-FRET 14-3-3zeta/Dy647-pBad peptide displacement, 1 h | inhibition, % at 21.7 µM | hit rate 0.71% among 220,000 | AID 781;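 active = inhibition above about 70%, limit read from the data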
RBBP9 inh conf = confirmation of human RBBP9 inhibitors. hit rate 36% among 410. inhibition, % at 7.94 µM. AID 1537. recombinant RBBP9, FP-Rh probe fluorescence polarization. shares compounds with RBBP9 inhibitor;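 active = inhibition above the hit cutoff derived for the primary screen, cut at about 15% in these data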
ROMK retest = retested hit modulating human ROMK potassium channel; shares compounds with ROMK mod; ROMK thallium flux, fluorescence ratio; hits give low values; normalized thallium flux (F/F0 slope) at 10 µM; hit rate 54% among 3,000; AID 1917;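 active = Flux at 10 µM at least 3 SD below or above vehicle control mean in one or both replicates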
Large screens that a line does not name were inactive (follow-up assays come after a bar, where shown).

CC(=O)N(c1ccc(C)cc1)c1nc(C)cc(C)c1C#N	none (no result: WT yeast gro inh)
O=C(CSc1ccc(Cl)cc1)Nc1ccc(-c2nc3ccccc3[nH]2)cc1	none (no result: ROMK mod)
O=C(OCCN1CCOCC1)C(c1ccccc1)c1ccccc1	none (no result: ROMK mod)
CCc1ccc(C2=NN(CCC(=O)NCc3cccs3)C(=O)CC2)cc1	none
Nn1c(SCc2cccc(Br)c2)nnc1-c1cccnc1	none (no result: ROMK mod, WT yeast gro inh)
Cc1ccccc1NS(=O)(=O)c1cc(S(C)(=O)=O)ccc1Cl	none (no result: Cl transport mod) | ROMK retest inactive
Cn1c(N)c(C(=O)COC(=O)c2ncc(Cl)c(Cl)c2Cl)c(=O)n(C)c1=O	none
CCn1nc(C(=O)OCc2cccc(S(=O)(=O)N(C)C)c2)c2ccccc2c1=O	none (no result: ROMK mod, WT yeast gro inh) | ROMK retest inconclusive
O=C(CSc1nc(-c2ccccc2)cc(=O)[nH]1)N1CCc2ccccc21	RBBP9 inhibitor 16 | RBBP9 inh conf inactive
CNC(=S)N1CCN=C1Nc1nc(C)cc(C)n1	none
O=C(Oc1cccnc1)c1cccc(Cl)c1	none (no result: ROMK mod)
OC(CNC1CCCCC1)COCCOc1ccc(Br)cc1 (stereo not drawn)	ROMK mod -4.1 | ROMK retest 0.059
COc1ccccc1N1CCN(CCNC(=O)Nc2cccc(C)c2C)CC1	ROMK mod -2.8 | ROMK retest 0.059
COc1ccc([N+](=O)[O-])cc1NC(=O)CCSCCc1ccccn1	none
Cc1cc(/C=N/NC(N)=O)c(C)n1-c1ccc(F)cc1	ROMK mod 2.9 | ROMK retest inconclusive
Cc1nnc(Sc2cc(NCCO)c([N+](=O)[O-])c3nonc23)s1	ROMK mod -7.2, RBBP9 inhibitor 18 | RBBP9 inh conf 24 | ROMK retest 0.057
Cc1ccc(C2C(C#N)=C(N)Oc3nc(-c4ccccc4)[nH]c32)o1 (stereo not drawn)	none (no result: ROMK mod) | ROMK retest inconclusive
CCOc1ccc(OCCSc2nnnn2-c2ccccc2)cc1	none (no result: ROMK mod)
Cc1cc(CSc2nc(C)cc(=O)[nH]2)c2ncccc2c1	ROMK mod -11.3 | ROMK retest inactive
CC(C)(C)c1ccc(C(=O)N2CCCN(C(=O)c3ccc(C(C)(C)C)cc3)CC2)cc1	none (no result: ROMK mod)
Cc1cc(S(=O)(=O)N(Cc2ccccc2)Cc2ccc(N(C)C)cc2)ccc1-n1cnnn1	none
O=C(NC(=S)Nc1cc([N+](=O)[O-])ccc1O)c1cccnc1	none
O=C(/C=N/O)Nc1ccc2sc3ccccc3c2c1	ROMK mod -2.8, RBBP9 inhibitor 53 (no result: WT yeast gro inh) | RBBP9 inh conf 72 | ROMK retest 0.064
CCOC(=O)c1c(C)n(C)c2ccc(OC)c(NC(=O)CN3CCN(Cc4ccccc4)CC3)c12	ROMK mod -3.25 | ROMK retest 0.0675
Cc1cc(/C=C2\SC(N)=NC2=O)c(C)n1-c1ccc(F)cc1	none (no result: Cl transport mod, ROMK mod)
COc1ccc(-n2nnc3c(=O)n(C/C=C/c4ccccc4)cnc32)cc1	RBBP9 inhibitor 15 | RBBP9 inh conf inactive
CCOC(=O)c1nc2sc3c(c2c(=O)[nH]1)CCC(C)C3 (stereo not drawn)	RBBP9 inhibitor 16 (no result: ROMK mod, WT yeast gro inh) | RBBP9 inh conf inactive
Cn1cc(Br)c(C(=O)NNC(=O)Nc2ccccc2C(F)(F)F)n1	none
CCn1c(SCC(=O)c2ccccc2)nnc1-c1cccnc1	RBBP9 inhibitor 15 | RBBP9 inh conf inactive
Cc1ccc(NC(=O)/C=C/c2ccco2)nc1	ROMK mod 4.5 | ROMK retest inactive
CCC(=O)NC1=C(Cl)C(=O)C(NC(=O)CC)=C(Cl)C1=O	p47phox inh 50, RBBP9 inhibitor 59 (no result: ROMK mod, WT yeast gro inh) | RBBP9 inh conf 65
Cc1ccc2oc(-c3cc(NC(=O)c4ncn[nH]4)ccc3O)nc2c1	none
O=Nc1c(O)[nH]c2ccc(Cl)cc12	RBBP9 inhibitor 15 | RBBP9 inh conf 29
O=C(CCCOc1ccccc1)N1CCc2ccccc2C1	none (no result: ROMK mod)
N#C/C(=C\c1ccccc1)C(=O)Nc1cc(S(=O)(=O)N2CCOCC2)ccc1N1CCCC1	none (no result: ROMK mod) | ROMK retest 0.0563
CCC(C)NCCC(=O)Nc1ccc(Cl)c(S(=O)(=O)Nc2ccc(Cl)cc2)c1 (stereo not drawn)	ROMK mod -4.1 | ROMK retest 0.064
CCOC(=O)c1ccc(N=C2SC(C(=O)Nc3ccc(C(=O)O)cc3)CC(=O)N2Cc2cccs2)cc1 (stereo not drawn)	none
Cc1ccc(N=C2NC(=O)/C(=C\c3ccc(C)s3)S2)cc1	none
O=C(Nc1ccc2c(c1)OCO2)c1cc(-c2ccncc2)nc2ccccc12	none (no result: ROMK mod) | ROMK retest 0.068
O=C1NN(c2ccccc2)C(=O)/C1=C/c1ccc(Sc2cccc3ccccc23)o1	ROMK mod -3.9 | ROMK retest 0.067
O=[N+]([O-])c1ccc(-c2ccc(/C=N/Nc3nc(NCc4ccccc4)nc(N4CCOCC4)n3)o2)cc1	ROMK mod -3.9 (no result: Cl transport mod) | ROMK retest 0.063
CCOCCCNC(=O)/C(C#N)=C/c1ccc(C)o1	none
CCC(=O)c1ccc(OCc2ccc(C(=O)c3ccccc3)cc2)cc1	none
CC(=O)c1ccc(NC(=S)N2CC(C)CC(C)C2)cc1 (stereo not drawn)	none (no result: ROMK mod)
COC(=O)c1cc(C)ccc1OCc1ccc([N+](=O)[O-])cc1	ROMK mod -13 (no result: WT yeast gro inh) | ROMK retest inconclusive
CC1Cc2cc(/C(O)=C3/C(=O)C(=O)N(CCCn4ccnc4)C3c3ccncc3)ccc2O1 (stereo not drawn)	RBBP9 inhibitor 14 (no result: Cl transport mod, ROMK mod) | RBBP9 inh conf inactive
CCCCN1C(=O)C(=O)N(CC(=O)Nc2cc(OCC)c(N3CCOCC3)cc2OCC)C1=O	none (no result: Cl transport mod)
O=C(OC(c1ccc(NS(=O)(=O)c2ccccc2)cc1)(C(F)(F)F)C(F)(F)F)c1ccccc1	ROMK mod -4.5, WT yeast gro inh 87 | ROMK retest 0.062
NC(=O)CC1Nc2cccc3cccc(c23)NC1=O (stereo not drawn)	RBBP9 inhibitor 29 (no result: ROMK mod) | RBBP9 inh conf inactive
CCN(CC)CCCn1c(=S)[nH]c2cc(C(=O)OC)ccc2c1=O	none
CCOc1ncccc1C(=O)N(C)CC(=O)Nc1ccccc1SC	none (no result: ROMK mod)
Cc1cnc2ncc3sccc3c2c1	ROMK mod -3.59 | ROMK retest 0.0586
Cc1cc(C(=O)NNc2ccc(C(C)C)cc2)n(C(C)(C)C)n1	none (no result: WT yeast gro inh)
O=C(CC1Nc2cccc3cccc(c23)NC1=O)Nc1ccccc1 (stereo not drawn)	RBBP9 inhibitor 16 (no result: ROMK mod) | RBBP9 inh conf inactive
COc1ccc(Cn2nnnc2C(c2ccc(C)cc2)N2CCN(C3CCCC3)CC2)cc1 (stereo not drawn)	none (no result: ROMK mod) | ROMK retest 0.053

Source: PubChem
